Laboratory results reported in ChEMBL document CHEMBL3596168, “Novel inhibitors of RANKL-induced osteoclastogenesis: Design, synthesis, and biological evaluation of 6-(2,4-difluorophenyl)-3-phenyl-2H-benzo[e][1,3]oxazine-2,4(3H)-diones” (Bioorg Med Chem, 2015).
The source made the active and inactive calls. The calls are words filed in the database; no cut-off is given here.

Columns and labels:
[1] = target: T1, Tumor necrosis factor ligand superfamily member 11 (Mus musculus) (UniProt O35235); test: Inhibition of recombinant mouse RANKL-induced osteoclastogenesis of mouse RAW264.7 cells assessed as reduction of TRAP-positive multinucleated cells at 5 uM after 4 days by light microscopic analysis relative to control; type: cell-based
T1 sequence (whole entry): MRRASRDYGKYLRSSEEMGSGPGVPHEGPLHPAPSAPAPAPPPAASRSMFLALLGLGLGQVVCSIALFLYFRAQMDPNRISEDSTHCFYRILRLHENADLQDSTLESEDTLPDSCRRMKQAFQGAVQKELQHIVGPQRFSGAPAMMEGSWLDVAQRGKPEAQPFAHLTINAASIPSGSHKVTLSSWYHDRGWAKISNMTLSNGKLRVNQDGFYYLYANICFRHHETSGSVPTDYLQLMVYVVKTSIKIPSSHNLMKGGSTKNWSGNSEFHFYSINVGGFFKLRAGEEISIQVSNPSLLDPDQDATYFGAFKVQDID
In short: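 RAW264.7 cells were cultured 4 days in α-MEM with 10% FBS, 2 mM L-glutamine and RANKL 100 ng/mL, with or without compound at 5 µM. Medium was changed on day 2. Cells were fixed in acetone/citrate/formaldehyde and stained for TRAP for 1 h at 37 °C. TRAP+ cells with three or more nuclei were counted by light microscopy. Inhibition = 100% − MNCs (%). At least three independent experiments.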

[2] = target: T1, Tumor necrosis factor ligand superfamily member 11 (Mus musculus); test: Inhibition of recombinant mouse RANKL-induced osteoclastogenesis of mouse RAW264.7 cells assessed as suppression of cathepsin K mRNA expression at 2.5 to 5 uM preincubated for 1 hr followed by RANKL addition measured after 24 hrs by RT-PCR analysis; type: cell-based
In short: (§1)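 RAW264.7 cells (1 × 10⁵ per dish) were serum-starved 24 h in α-MEM, pretreated with compound for 1 h, then given RANKL (100 ng/mL) for 24 h. Total RNA (2 µg) was reverse-transcribed with oligo(dT) and amplified with mouse-specific primers. Products were resolved on 1.5% agarose with EtBr and densities normalized to GAPDH, as % of control. At least two independent experiments.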

[3] = target: T1, Tumor necrosis factor ligand superfamily member 11 (Mus musculus); test: Inhibition of recombinant mouse RANKL-induced osteoclastogenesis of mouse RAW264.7 cells assessed as suppression of c-fos mRNA expression at 2.5 to 5 uM preincubated for 1 hr followed by RANKL addition measured after 24 hrs by RT-PCR analysis; type: cell-based; in short: as §1
[4] = target: T1, Tumor necrosis factor ligand superfamily member 11 (Mus musculus); test: Inhibition of recombinant mouse RANKL-induced osteoclastogenesis of mouse RAW264.7 cells assessed as suppression of NFATc1 mRNA expression at 2.5 to 5 uM preincubated for 1 hr followed by RANKL addition measured after 24 hrs by RT-PCR analysis; type: cell-based; in short: as §1
[5] = Cytotoxicity against mouse RAW264.7 cells assessed as cell viability at 5 uM after 24 hrs by MTT assay relative to control; type: cell-based; conditions: read-out: Activity
In short: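 RAW264.7 cells, 1 × 10⁴ per well in DMEM with 10% FBS, were exposed to compounds for 24 h. MTT (500 µg/mL) was then added for 1 h at 37 °C, formazan was dissolved in DMSO, and absorbance was read at 540 nm. Viability at 5 µM is relative to untreated control. At least three independent experiments, mean ± SD.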

[6] = target: T1, Tumor necrosis factor ligand superfamily member 11 (Mus musculus); test: Inhibition of recombinant mouse RANKL-induced TRAP activity in mouse RAW264.7 cells using 4-nitrophenyl phosphate as TRAP substrate preincubated for 4 days followed by substrate addition measured after 15 mins by ELISA reader analysis; type: cell-based
In short: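 RAW264.7 cells (2 × 10⁴ per well) were cultured 4 days in α-MEM with 10% FBS, 2 mM L-glutamine and murine RANKL 100 ng/mL, with or without compound. Cells were lysed in 0.1% Triton X-100/50 mM Tris-HCl pH 7.2 on ice. They were incubated with 2 mg/mL 4-nitrophenyl phosphate in 0.09 M citrate for 15 min at 37 °C, stopped with 0.1 N NaOH, and read at 405 nm. Protein was measured by BCA.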

[7] = target: T1, Tumor necrosis factor ligand superfamily member 11 (Mus musculus); test: Inhibition of recombinant mouse RANKL-induced osteoclastogenesis of mouse RAW264.7 cells assessed as suppression of TRAP mRNA expression at 2.5 to 5 uM preincubated for 1 hr followed by RANKL addition measured after 24 hrs by RT-PCR analysis; type: cell-based; in short: as §1
[8] = target: T1, Tumor necrosis factor ligand superfamily member 11 (Mus musculus); test: Inhibition of recombinant mouse RANKL-induced bone resorptive activity of mature osteoclasts derived from mouse RAW264.7 cells assessed as attenuation of resorbing pit formation on dentine slices after 4 days by toluidine blue staining assay; type: tissue-based
In short: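 Cells (1 × 10⁴ per well) were seeded on dentine slices in α-MEM with 10% FBS, 2 mM L-glutamine and RANKL 100 ng/mL, plus compound at 7.5, 5 or 2.5 µM. Medium was refreshed every 2 days. On day 4 cells were removed with 1 M NH₄OH and slices stained with 0.1% toluidine blue. Resorbed/total area was expressed as % of control, from more than 6 slices.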

[9] = target: T1, Tumor necrosis factor ligand superfamily member 11 (Mus musculus); test: Inhibition of recombinant mouse RANKL-induced NF-kappaB expression in nucleus of mouse RAW264.7 cells at 5 uM preincubated for 1 hr followed by RANKL addition measured after 24 hrs by ELISA plate analysis; type: cell-based
In short: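 Cells were pretreated 1 h with compound in α-MEM/10% FBS, then stimulated with RANKL (100 ng/mL) for 24 h. NF-κB p65 DNA binding in nuclear extracts was measured on plates coated with the response element, using primary plus tagged secondary antibody. Absorbance was read at 450 nm.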

[10] = target: T1, Tumor necrosis factor ligand superfamily member 11 (Mus musculus); test: Inhibition of recombinant mouse RANKL-induced NF-kappaB expression in nuclear extracts of mouse RAW264.7 cells assessed as decrease in ratio of NFATc1 to TBP level at 5 uM preincubated for 1 hr followed by RANKL addition measured after 24 hrs by Western blot analysis relative to control
In short: (§2)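 RAW264.7 cells (1 × 10⁵ per dish) grew in DMEM/10% FBS for 24 h. They were pretreated with compound in α-MEM/10% FBS for 1 h, then given RANKL (100 ng/mL) for 24 h. Nuclear extracts (18 µg protein) were run on 12% SDS–PAGE and immunoblotted for NF-κB p65, NFATc1 and TBP (loading reference) with ECL detection. More than two cultures.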

[11] = target: T1, Tumor necrosis factor ligand superfamily member 11 (Mus musculus); test: Inhibition of recombinant mouse RANKL-induced NF-kappaB expression in nuclear extracts of mouse RAW264.7 cells assessed as decrease in ratio of NF-kappaB to TBP level at 5 uM preincubated for 1 hr followed by RANKL addition measured after 24 hrs by Western blot analysis relative to control; in short: as §2

SMILES | inhibition [1] [%] | viability at 24 h, 5 µM [5] [%] | further results
C#Cc1cccc(-n2c(=O)oc3ccc(-c4ccc(F)cc4F)cc3c2=O)c1 | 57.5 | 88.4 | inhibition [2]: Active; inhibition [3]: Active; inhibition [4]: Active; inhibition [6]: Dose-dependent effect; inhibition [7]: Active
N#Cc1cccc(-n2c(=O)oc3ccc(-c4ccc(F)cc4F)cc3c2=O)c1 | 34 | 103 | –
O=c1oc2ccc(-c3ccc(F)cc3F)cc2c(=O)n1-c1cc(F)ccc1F | 86.8 | 86.6 | inhibition [8]: Dose-dependent effect; inhibition [9]: Active; inhibition [2]: Active; inhibition [3]: Active; inhibition [4]: Active; fold change (FC) [10]: 0.61; fold change (FC) [11]: 0.69; inhibition [6]: Dose-dependent effect; inhibition [7]: Active
O=c1oc2ccc(-c3ccc(F)cc3F)cc2c(=O)n1-c1ccc(F)c(F)c1 | 17.4 | 72.2 | –
COc1ccc(-n2c(=O)oc3ccc(-c4ccc(F)cc4F)cc3c2=O)cc1OC | 21.2 | 103 | –
O=c1oc2ccc(-c3ccc(F)cc3F)cc2c(=O)n1-c1ccc(F)cc1F | 42.3 | 96.5 | –
O=c1oc2ccc(-c3ccc(F)cc3F)cc2c(=O)n1-c1ccccc1C(F)(F)F | 31.6 | 95.5 | –
COc1cccc(-n2c(=O)oc3ccc(-c4ccc(F)cc4F)cc3c2=O)c1 | 30.8 | 106 | –
N#Cc1ccc(-n2c(=O)oc3ccc(-c4ccc(F)cc4F)cc3c2=O)cc1 | 29.4 | 108 | –
O=c1oc2ccc(-c3ccc(F)cc3F)cc2c(=O)n1-c1ccc(C(F)(F)F)cc1 | 16.9 | 103 | –
O=c1oc2ccc(-c3ccc(F)cc3F)cc2c(=O)n1-c1cccc(C(F)(F)F)c1 | 62.9 | 100 | inhibition [6]: Dose-dependent effect
O=c1oc2ccc(-c3ccc(F)cc3F)cc2c(=O)n1-c1ccc(Cl)cc1F | 19.4 | 96.2 | –
